Assay results as given in ChEMBL document CHEMBL4811313, “Himalaquinones A-G, Angucyclinone-Derived Metabolites Produced by the Himalayan Isolate Streptomyces sp. PU-MM59” (J Nat Prod, 2021).
One block for each molecule: values may come before it. Calls of active or inactive are those of the source. The calls are words filed in the database; no cut-off is given here.

How the values were obtained:
[1] = tested on: PC-3; assay: Cytotoxicity against human PC3 cells assessed as reduction in cell viability after 72 hrs by resazurin dye based fluorescence analysis; assay type: functional; settings: PC-3, 72 h
Summary of the method: (§1)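 A549 (non-small-cell lung) and PC3 (prostate) human cancer cells from ATCC. Viability was read after 72 h, in triplicate. Runs were either a single 80 μM concentration or a dose-response. Actinomycin D served as the positive control.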

[2] = tested on: A549; assay: Cytotoxicity against human A549 cells assessed as reduction in cell viability after 72 hrs by resazurin dye based fluorescence analysis; assay type: functional; settings: A549, 72 h; summary of the method: as §1
[3] = target: Eukaryotic translation initiation factor 4E-binding protein 1 (Homo sapiens) (UniProt Q13541); assay: Inhibition of 4E-BP1 phosphorylation in human HCT116 cells at 2 uM after 6 hrs by Western blot analysis; assay type: cell-based; settings: HCT-116
Summary of the method: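 HCT116 cells were treated 6 h with 2 μM compound or with DMSO as negative control. Lysate was run on SDS-PAGE, blotted to PVDF and probed for phospho-4E-BP1 (Thr37/46, Ser65, Thr70), with chemiluminescent detection.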

[4] = tested on: Bacillus spizizenii; assay: Antibacterial activity against Bacillus subtilis ATCC 6633 at <= 133 uM incubated for 16 hrs; assay type: functional, organism-based; settings: dose microM <=133, time 16.0 hrs
Summary of the method: (§2)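 Microbial strains from ATCC or NRRL, tested in triplicate with a top concentration of 133 μM. Positive controls were kanamycin and ampicillin (S. aureus, M. luteus, S. enterica, E. coli) and amphotericin B (S. cerevisiae).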

[5] = tested on: PC-3; assay: Cytotoxicity against human PC3 cells assessed as reduction in cell viability at 80 uM after 72 hrs by resazurin dye based fluorescence analysis; assay type: functional; summary of the method: as §1
[6] = tested on: Staphylococcus aureus; assay: Antibacterial activity against Staphylococcus aureus ATCC 6538 at <= 133 uM incubated for 16 hrs; assay type: functional, organism-based; settings: dose microM <=133, time 16.0 hrs; summary of the method: as §2
[7] = tested on: Escherichia coli; assay: Antibacterial activity against Escherichia coli NRRL B-3708 at <= 133 uM incubated for 16 hrs; assay type: functional, organism-based; settings: dose microM <=133, time 16.0 hrs; summary of the method: as §2
[8] = tested on: Micrococcus luteus; assay: Antibacterial activity against Micrococcus luteus NRRL B-287 at <= 133 uM incubated for 16 hrs; assay type: functional, organism-based; settings: dose microM <=133, time 16.0 hrs; summary of the method: as §2
[9] = tested on: A549; assay: Cytotoxicity against human A549 cells assessed as reduction in cell viability at 80 uM after 72 hrs by resazurin dye based fluorescence analysis; assay type: functional; summary of the method: as §1
[10] = tested on: Salmonella enterica; assay: Antibacterial activity against Salmonella enterica ATCC 10708 at <= 133 uM incubated for 16 hrs; assay type: functional, organism-based; settings: dose microM <=133, time 16.0 hrs; summary of the method: as §2
[11] = tested on: Mycolicibacterium aurum; assay: Antibacterial activity against Mycobacterium aurum ATCC 23366 at <= 133 uM incubated for 16 hrs; assay type: functional, organism-based; settings: dose microM <=133, time 16.0 hrs; summary of the method: as §2
[12] = tested on: Saccharomyces cerevisiae; assay: Antifungal activity against Saccharomyces cerevisiae ATCC 204508 at <= 133 uM after 16 hrs; assay type: functional, organism-based; settings: dose microM <=133, time 16.0 hrs; summary of the method: as §2
[13] = Toxicity in axolotl embryo at 10 uM after 7 days by tail regeneration assay; settings: ambystoma mexicanum, 168 h, time 7 day
Summary of the method: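 Stage 42 axolotl embryos were hatched manually, anesthetized with benzocaine and given 2 mm tail amputations. They were reared at 18–19 °C in artificial pond water with compound (10 μM; one compound at 1.0 μM) in 0.1% final DMSO. Regeneration was imaged at 0 and 7 days postamputation. DMSO was the negative control and geldanamycin the positive control.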

[14] = Toxicity in axolotl embryo at 1 uM after 7 days by tail regeneration assay; settings: ambystoma mexicanum, 168 h, time 7 day
Summary of the method: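 Stage 42 embryos manually hatched, anaesthetised with benzocaine, given 2 mm tail amputations, then reared with or without test agent in artificial pond water at 18–19 °C for 7 days postamputation. Imaged at 0 and 7 DPA. Agents dissolved in DMSO, 0.1% final DMSO. Vehicle served as negative control, geldanamycin as positive control.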

Chain of Eukaryotic translation initiation factor 4E-binding protein 1 (Homo sapiens) (Q13541 whole entry): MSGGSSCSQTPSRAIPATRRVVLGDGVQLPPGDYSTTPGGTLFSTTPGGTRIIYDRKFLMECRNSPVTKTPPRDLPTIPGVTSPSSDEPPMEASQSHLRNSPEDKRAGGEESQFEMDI

- inhibition [3]: Active
SMILES: Cc1cc(O)c2c(c1)C[C@@H](O)C1=C2C(=O)c2c(O)ccc(O[C@H]3C[C@@H](O)[C@H](O[C@H]4C[C@@H](O[C@H]5CC[C@H](O[C@H]6C[C@@H](O)[C@H](O[C@H]7C[C@@H](O[C@H]8CC[C@H](O)[C@H](C)O8)[C@H](O)[C@@H](C)O7)[C@@H](C)O6)[C@H](C)O5)[C@H](O)[C@@H](C)O4)[C@@H](C)O3)c2C1=O [LANDOMYCIN A]
- IC50 [1]: < 500 nM
- IC50 [2]: < 500 nM

SMILES: CC(=O)OC(=O)C(O)/C(C)=C\c1c(O)cc2c(c1O)C(=O)c1cccc(O)c1C2=O (stereo unspecified)
- Activity [4]: inactive
- Activity [5]: inactive
- Activity [6]: inactive
- Activity [7]: inactive
- Activity [8]: inactive
- Activity [9]: inactive
- Activity [10]: inactive
- Activity [11]: inactive
- Activity [12]: inactive

SMILES: C[C@@H]1O[C@@H](O[C@@H]2C[C@H](c3ccc4c(c3O)C(=O)C3=C(C4=O)[C@@]4(O[C@H]5CC[C@H](O)[C@H](C)O5)C(=O)C[C@](C)(O)C[C@@]4(O)C=C3)O[C@H](C)[C@H]2O)CC[C@@H]1O[C@H]1C[C@@H](O)[C@H](O)[C@@H](C)O1
- Activity [13]: Non-Toxic

- inhibition [3]: Active
SMILES: Cc1cc(O)c2c3c(ccc2c1)C(=O)c1c(O[C@H]2C[C@@H](O)[C@H](O[C@H]4C[C@@H](O[C@H]5CC[C@H](O[C@H]6CC[C@H](O[C@H]7C[C@@H](O[C@H]8CC[C@H](O)[C@H](C)O8)[C@H](O)[C@@H](C)O7)[C@@H](C)O6)[C@H](C)O5)[C@H](O)[C@@H](C)O4)[C@@H](C)O2)cccc1C3=O
- IC50 [1]: < 500 nM
- IC50 [2]: < 500 nM

SMILES: C[C@@H]1O[C@H]2O[C@H]3[C@@H](C)O[C@@H](c4ccc5c(c4O)C(=O)C4=C(C5=O)[C@@]5(O)C(=O)C[C@](C)(O)C[C@@]5(O)C=C4)C[C@H]3O[C@H]2CC1=O
- Activity [13]: Non-Toxic

SMILES: C[C@@H]1O[C@@H](O[C@H]2[C@H](O)C[C@H](c3ccc4c(c3O)C(=O)C3=C(C4=O)[C@@]4(O)C(=O)C[C@](C)(O[C@H]5CC[C@H](O[C@H]6C=CC(=O)[C@H](C)O6)[C@H](C)O5)C[C@@]4(O)C=C3)O[C@@H]2C)C=CC1=O [SAQUAYAMYCINS A]
- IC50 [1]: < 500 nM
- Activity [14]: Toxic
- IC50 [2]: < 500 nM
- inhibition [3]: Active

SMILES: COc1cccc2c1C(=O)c1ccc(/C=C(/C)CC(=O)O)c(O)c1C2=O
- Activity [4]: inactive
- Activity [5]: inactive
- Activity [6]: inactive
- Activity [7]: inactive
- Activity [8]: inactive
- Activity [9]: inactive
- Activity [10]: inactive
- Activity [11]: inactive
- Activity [12]: inactive

SMILES: COc1cccc2c1C(=O)C1=C(C2=O)c2c(O)cc(C)cc2[C@@H](O)[C@H]1O
- IC50 [1]: 320 nM
- Activity [4]: inactive
- IC50 [2]: 1880 nM
- Activity [6]: inactive
- Activity [7]: inactive
- inhibition [3]: inactive
- Activity [8]: inactive
- Activity [10]: inactive
- Activity [11]: inactive
- Activity [13]: Non-Toxic
- Activity [12]: inactive

SMILES: Cc1cc(O)c2c3c(ccc2c1)C(=O)c1c(O[C@H]2C[C@@H](O)[C@H](O[C@H]4C[C@@H](O)[C@H](O)[C@@H](C)O4)[C@@H](C)O2)cccc1C3=O [LANDOMYCIN O]
- Activity [13]: Toxic

SMILES: Cc1cc(O)c2c3c(ccc2c1)C(=O)c1c(O[C@H]2C[C@@H](O)[C@H](O[C@H]4C[C@@H](O[C@H]5CC[C@H](O[C@H]6C[C@@H](O)[C@H](O[C@H]7C[C@@H](O)[C@H](O)[C@@H](C)O7)[C@@H](C)O6)[C@H](C)O5)[C@H](O)[C@@H](C)O4)[C@@H](C)O2)cccc1C3=O [LANDOMYCIN M]
- Activity [13]: Toxic

SMILES: C/C(=C/c1c(O)cc2c(c1O)C(=O)c1cccc(O)c1C2=O)CC(=O)O
- Activity [4]: inactive
- Activity [5]: inactive
- Activity [6]: inactive
- Activity [7]: inactive
- Activity [8]: inactive
- Activity [9]: inactive
- Activity [10]: inactive
- Activity [11]: inactive
- Activity [12]: inactive

SMILES: C[C@@H]1O[C@@H](O[C@H]2CC[C@H](O[C@@]3(C)CC(=O)[C@]4(O)C5=C(C=C[C@]4(O)C3)C(=O)c3c(ccc([C@H]4C[C@@H](O)[C@H](O[C@@H]6O[C@@H](C)C(=O)C=C6N)[C@@H](C)O4)c3O)C5=O)O[C@H]2C)C=CC1=O [SAQUAYAMYCIN I]
- Activity [13]: Non-Toxic

SMILES: C[C@@H]1O[C@@H](O[C@H]2CC[C@H](O[C@@]3(C)CC(=O)[C@]4(O)C5=C(C=C[C@]4(O)C3)C(=O)c3c(ccc([C@H]4C[C@H]6O[C@H]7CC(=O)[C@H](C)O[C@H]7O[C@H]6[C@@H](C)O4)c3O)C5=O)O[C@H]2C)C(N)=CC1=O
- Activity [13]: Non-Toxic

- inhibition [3]: Active
SMILES: C[C@@H]1O[C@@H](O[C@H]2CC[C@H](O[C@@]3(C)CC(=O)[C@]4(O)C5=C(C=C[C@]4(O)C3)C(=O)c3c(ccc([C@H]4C[C@@H](O)[C@H](O[C@H]6CC[C@H](O)[C@H](C)O6)[C@@H](C)O4)c3O)C5=O)O[C@H]2C)C=CC1=O [SAQUAYAMYCIN K]
- IC50 [1]: < 500 nM
- IC50 [2]: < 500 nM

SMILES: COc1cccc2c1C(=O)c1cc(O)c(/C=C(/C)CC(=O)O)c(O)c1C2=O
- Activity [4]: inactive
- Activity [5]: inactive
- Activity [6]: inactive
- Activity [7]: inactive
- Activity [8]: inactive
- Activity [9]: inactive
- Activity [10]: inactive
- Activity [11]: inactive
- Activity [12]: inactive

SMILES: COC(=O)C/C(C)=C\c1c(O)cc2c(c1O)C(=O)c1cccc(O)c1C2=O
- Activity [4]: inactive
- Activity [5]: inactive
- Activity [6]: inactive
- Activity [7]: inactive
- Activity [8]: inactive
- Activity [9]: inactive
- Activity [10]: inactive
- Activity [11]: inactive
- Activity [12]: inactive

SMILES: Cc1cc(O)c2c(c1)C[C@@H](O)C1=C2C(=O)c2cccc(O[C@H]3C[C@@H](O)[C@H](O[C@H]4C[C@@H](O[C@H]5CC[C@H](O[C@H]6C[C@@H](O)[C@H](O[C@H]7C[C@@H](O)[C@H](O)[C@@H](C)O7)[C@@H](C)O6)[C@H](C)O5)[C@H](O)[C@@H](C)O4)[C@@H](C)O3)c2C1=O [LANDOMYCIN V]
- Activity [13]: Toxic

- inhibition [3]: Active
SMILES: C[C@@H]1O[C@H]2O[C@H]3[C@@H](C)O[C@@H](c4ccc5c(c4O)C(=O)C4=C(C5=O)[C@@]5(O)C(=O)C[C@](C)(O[C@H]6CC[C@H](O[C@H]7CC[C@H](O)[C@H](C)O7)[C@H](C)O6)C[C@@]5(O)C=C4)C[C@H]3O[C@H]2CC1=O
- IC50 [1]: < 500 nM
- IC50 [2]: < 500 nM
- Activity [13]: Non-Toxic

- inhibition [3]: Active
SMILES: Cc1cc(O)c2c(c1)C[C@@H](O)C1=C2C(=O)c2cccc(O[C@H]3C[C@@H](O)[C@H](O[C@H]4C[C@@H](O[C@H]5CC[C@H](O[C@H]6CC[C@H](O[C@H]7C[C@@H](O[C@H]8CC[C@H](O)[C@H](C)O8)[C@H](O)[C@@H](C)O7)[C@@H](C)O6)[C@H](C)O5)[C@H](O)[C@@H](C)O4)[C@@H](C)O3)c2C1=O
- IC50 [1]: < 500 nM
- IC50 [2]: < 500 nM

SMILES: C[C@@H]1O[C@@H](O[C@H]2CC[C@H](O[C@@]3(C)CC(=O)[C@]4(O)C5=C(C=C[C@]4(O)C3)C(=O)c3c(ccc([C@H]4C[C@H]6O[C@H]7CC(=O)[C@H](C)O[C@H]7O[C@H]6[C@@H](C)O4)c3O)C5=O)O[C@H]2C)C=CC1=O
- IC50 [1]: < 500 nM
- IC50 [2]: < 500 nM
- inhibition [3]: Active

SMILES: C[C@@H]1O[C@@H](O[C@H]2CC[C@H](O[C@@]3(C)CC(=O)[C@]4(O)C5=C(C=C[C@]4(O)C3)C(=O)c3c(ccc([C@H]4C[C@@H](O)[C@H](O)[C@@H](C)O4)c3O)C5=O)O[C@H]2C)C=CC1=O [SAQUAYAMYCIN G]
- Activity [13]: Non-Toxic

SMILES: COc1cccc2c1C(=O)c1ccc(/C=C(\C)CC(=O)O)c(O)c1C2=O
- Activity [4]: inactive
- Activity [5]: inactive
- Activity [6]: inactive
- Activity [7]: inactive
- Activity [8]: inactive
- Activity [9]: inactive
- Activity [10]: inactive
- Activity [11]: inactive
- Activity [12]: inactive
